Data reported in ChEMBL document CHEMBL5030548, “Blockade of GRTH/DDX25 Phosphorylation by Cyclic Peptides Provides an Avenue for Developing a Nonhormonal Male Contraceptive” (J Med Chem, 2021).
Activity calls are given as the source filed them. The rule behind the calls is not given here. Where a SMILES comes first, the peptide text is derived from it. [ ]: non-standard residue; d: D form. The star is where a group is joined. FITC = O=C1OC2(c3ccc(O)cc3Oc3cc(O)ccc32)c2ccc(NC(=S)*)cc21; 2Nal = N[C@@H](Cc1ccc2ccccc2c1)C(=O)O; AEEA = NCCOCCOCC(=O)O

Key:
COS-1 [1] = test: Inhibition of GRTH phosphorylation (unknown origin) expressed in COS-1 cells assessed as reduction in pGRTH protein level at 5 to 100 uM measured after 16 hrs by western blot analysis; format: cell-based; conditions: Homo sapiens, dose 5-100 µM
Procedure, shortened: (§1)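 COS-1 cells stably expressing human GRTH-V5-His at ~90% confluence. Peptides dissolved in water and given at 5, 20, 60 or 100 μM for 16 h, or at 100 μM for 4, 8, 16 or 24 h. 30 μg protein per sample was blotted with a rabbit phospho-T239-specific GRTH antibody. 61 kDa pGRTH band normalized to β-actin; three independent experiments; ANOVA with Tukey test.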

Mus musculus [2] = species on record: Mus musculus; test: Inhibition of GRTH phosphorylation in mouse seminiferous tubule of testis assessed as reduction in pGRTH protein level at 100 uM measured after 16 hrs by western blot analysis; format: tissue-based
Procedure, shortened: (§2)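 Seminiferous tubules from adult mice (90 days old) in medium 199, 4 h, then 100 μM peptide for 16 h. Lysates were blotted with phospho-specific GRTH antibody. pGRTH band normalized to β-actin and compared with untreated tubules; n = 3.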

[3] = Drug uptake in cytoplasm of African green monkey COS-1 cells assessed as compound accumulation in cytoplasm at 20 uM incubated for 4 hrs in presence of FITC-labelled peptide by DAPI staining based inverted phase contrast fluorescence microscope analysis; format: ADME, subcellular; conditions: chlorocebus aethiops, cos-1, 4 h
Procedure, shortened: (§3)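 Stable GRTH-expressing COS-1 cells grown overnight on coverslips, then given 20 μM FITC-tagged peptide for 4 h. After PBS wash they were fixed in 50% then 100% methanol, 1 min each, and mounted with DAPI. Green signal in cytoplasm and nucleus was viewed by inverted fluorescence microscopy.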

[4] = Drug uptake in mouse seminiferous tubule of testis at 100 uM incubated for 16 hrs by immunofluorescence microscopic analysis; format: ADME, tissue-based; conditions: in vitro
Procedure, shortened: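 Seminiferous tubules from decapsulated testes of 90-day-old mice were segmented and placed in medium 199. After 4 h, 100 μM FITC-tagged peptide was added for 16 h. Tubules were PBS-washed, mounted with antifade and imaged by fluorescence microscopy.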

[5] = Drug uptake in nucleus of African green monkey COS-1 cells assessed as compound accumulation in nucleus at 20 uM incubated for 4 hrs in presence of FITC-labelled peptide by DAPI staining based inverted phase contrast fluorescence microscope analysis; format: ADME, subcellular; conditions: chlorocebus aethiops, cos-1, 4 h; procedure, shortened: as §3
COS-1 [6] = test: Binding affinity to GRTH (unknown origin) expressed in COS-1 cell lysate assessed as thermostabilization of protein at 40 uM incubated for 16 hrs followed by heating at 40 to 70 degree C for 3 mins by CETSA based western blot analysis; format: subcellular; conditions: Homo sapiens
Procedure, shortened: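 Lysate of COS-1 cells stably carrying human GRTH-V5-His, made with protease/phosphatase inhibitor and cleared by centrifugation, then diluted in lysis buffer. Peptide added to 40 μM and rotated 16 h at 4 °C. Aliquots were heated 3 min at 40–70 °C and cooled 3 min at room temperature, then spun. Soluble non-phospho GRTH was read by western blot; 40 °C sample served as reference; n = 3.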

COS-1 [7] = test: Inhibition of PKA-induced GRTH phosphorylation (unknown origin) expressed in COS-1 cells at 100 uM stimulated with PKA for 24 hrs followed by peptide addition and incubated overnight by Western blot analysis; format: cell-based; conditions: Homo sapiens
Procedure, shortened: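 Stable GRTH COS-1 cells at 0.3 × 10^6/well were transfected with PKAα catalytic subunit plasmid (3 μg/well), or with empty plasmid, and grown 24 h. Peptide was then added at 100 μM overnight at 37 °C. pGRTH was detected by western blot with phospho-specific antibody (1:1000) and normalized to β-actin; three experiments.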

COS-1 [8] = test: Binding affinity to mCherry labelled GRTH (unknown origin) expressed in COS-1 cells assessed as increase in fluorescence intensity of donor peptide FITC in bleached region at 15 uM followed by acceptor photobleaching measured after 16 hrs by inverted microscope based live cell imaging analysis; conditions: Homo sapiens
Procedure, shortened: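 COS-1 cells carrying an mCherry-human GRTH fusion, in glass-bottom dishes, exposed to 15 μM FITC-labelled peptide for 16 h, then imaged live. mCherry was excited at 561 nm and FITC at 488 nm (emission 500–550 nm). ROIs were bleached in the acceptor channel at 514 nm, 100% power, 10 iterations. FRET efficiency E% = 100 × (FITC postbleach − FITC prebleach)/FITC postbleach.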

COS-1 [9] = test: Cytotoxicity against African green monkey COS-1 cell assessed as reduction in cell viability incubated for 24 hrs by CellTiter 96 non-radioactive cell proliferation assay; format: cell-based; conditions: Chlorocebus aethiops, COS-1, 24 h
Procedure, shortened: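 COS-1 cells stably expressing human GRTH, seeded at 0.01 × 10^6/well and left 16 h. Peptides at 10, 50, 100, 250 and 500 μM for 24 h at 37 °C with 5% CO2. Tetrazolium dye was then added for 4 h, reaction stopped, absorbance read at 570 nm. Viability taken as % of control OD; IC50 by linear regression of dose–response.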

COS-1 [10] = test: Inhibition of GRTH phosphorylation (unknown origin) expressed in COS-1 cells assessed as reduction in pGRTH protein level at 100 uM measured after 24 hrs by western blot analysis; format: cell-based; conditions: Homo sapiens; procedure, shortened: as §1
COS-1 [11] = test: Inhibition of GRTH phosphorylation (unknown origin) expressed in COS-1 cells assessed as reduction in pGRTH protein level measured after 16 hrs by western blot analysis; format: cell-based; conditions: Homo sapiens; procedure, shortened: as §1
COS-1 [12] = test: Inhibition of GRTH phosphorylation (unknown origin) expressed in COS-1 cells assessed as reduction in pGRTH protein level at 100 uM measured after 16 to 24 hrs by western blot analysis; format: cell-based; conditions: Homo sapiens, time 16-24 hrs; procedure, shortened: as §1
COS-1 [13] = test: Inhibition of GRTH phosphorylation (unknown origin) expressed in COS-1 cells assessed as reduction in pGRTH protein level at 100 uM measured after 8 to 16 hrs by western blot analysis; format: cell-based; conditions: Homo sapiens, time 8-16 hrs; procedure, shortened: as §1
Mus musculus [14] = species on record: Mus musculus; test: Inhibition of GRTH phosphorylation in mouse seminiferous tubule of testis assessed as reduction in pGRTH protein level at 100 uM measured after 16 hrs by western blot analysis relative to control; format: tissue-based; procedure, shortened: as §2

SMILES | inhibition (COS-1 [1]) | inhibition (Mus musculus [2]) | Drug uptake [3] | Drug uptake [4] | Drug uptake [5] | Activity (COS-1 [6]) | inhibition (COS-1 [7]) | Activity (COS-1 [8]) | IC50 (COS-1 [9]) [µM] | inhibition (COS-1 [10]) | inhibition (COS-1 [11]) | inhibition (COS-1 [12]) | inhibition (COS-1 [13]) | inhibition (Mus musculus [14]) [%]
N=C(N)NCCC[C@H](NC(=O)CNC(=O)[C@H](Cc1ccc2ccccc2c1)NC(=O)[C@@H](N)Cc1ccccc1)C(=O)N[C@@H](CCCNC(=N)N)C(=O)N[C@@H](CCCNC(=N)N)C(=O)N[C@@H](CCCCNC(=S)Nc1ccc2c(c1)C(=O)OC21c2ccc(O)cc2Oc2cc(O)ccc21)C(=O)NCCOCCOCC(=O)O (H-F[2Nal]GRRRK(FITC)[AEEA]-OH) | inactive | inactive | Not Active | Active | Not Active |  |  |  |  |  |  |  |  | 
O=C(O)CC[C@@H]1NC(=O)CNC(=O)[C@H](Cc2ccc3ccccc3c2)NC(=O)[C@H](Cc2ccccc2)NC(=O)COCCOCCNC(=O)[C@H](CCCCNC(=S)Nc2ccc3c(c2)C(=O)OC32c3ccc(O)cc3Oc3cc(O)ccc32)NC(=O)[C@H](CCC(=O)O)NC(=O)[C@H](CCC(=O)O)NC1=O (cyclo([2Nal]GEEEK(FITC)[AEEA]F)) | inactive | inactive | Active | Active | Active | inactive | inactive | inactive |  |  |  |  |  | 
N=C(N)NCCC[C@@H]1NC(=O)CNC(=O)[C@H](Cc2ccc3ccccc3c2)NC(=O)[C@H](Cc2ccccc2)NC(=O)COCCOCCNC(=O)CNC(=O)[C@H](CCCNC(=N)N)NC(=O)[C@H](CCCNC(=N)N)NC1=O (cyclo([2Nal]GRRRG[AEEA]F)) |  |  |  |  |  |  |  |  | 392 | Active | Dose-Dependent Effect | Active |  | 
N=C(N)NCCC[C@@H]1NC(=O)CNC(=O)[C@H](Cc2ccc3ccccc3c2)NC(=O)[C@H](Cc2ccccc2)NC(=O)COCCOCCNC(=O)[C@H](CCCCNC(=S)Nc2ccc3c(c2)C(=O)OC32c3ccc(O)cc3Oc3cc(O)ccc32)NC(=O)[C@H](CCCNC(=N)N)NC(=O)[C@H](CCCNC(=N)N)NC1=O (cyclo([2Nal]GRRRK(FITC)[AEEA]F)) |  |  | Active | Active | Active | Active | Active | Active | 312 | Active | Dose-Dependent Effect |  | Active | 
N=C(N)NCCC[C@@H]1NC(=O)CNC(=O)[C@H](Cc2ccc3ccccc3c2)NC(=O)[C@H](Cc2ccccc2)NC(=O)COCCOCCNC(=O)[C@@H](CCCCNC(=S)Nc2ccc3c(c2)C(=O)OC32c3ccc(O)cc3Oc3cc(O)ccc32)NC(=O)[C@H](CCCNC(=N)N)NC(=O)[C@H](CCCNC(=N)N)NC1=O (cyclo([2Nal]GRRR[dK](FITC)[AEEA]F)) |  |  | Active | Active | Active | Active | Active | Active | 333 | inactive | Dose-Dependent Effect |  | Active | 60
N=C(N)NCCC[C@@H]1NC(=O)CNC(=O)CNC(=O)CNC(=O)COCCOCCNC(=O)[C@H](CCCCNC(=S)Nc2ccc3c(c2)C(=O)OC32c3ccc(O)cc3Oc3cc(O)ccc32)NC(=O)[C@H](CCCNC(=N)N)NC(=O)[C@H](CCCNC(=N)N)NC1=O (cyclo([AEEA]GGGRRRK(FITC))) | inactive | inactive | Active | Active | Active |  |  |  |  |  |  |  |  | 
